These results are taken from ChEMBL document CHEMBL1121618, “Thymidine phosphorylase. Substrate specificity for 5-substituted 2'-deoxyuridines” (J Med Chem, 1980).

This test is described as follows: Ratio of Vmax to that of dThd (Vmax = 0.14). The method in brief:
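Continuous UV assay of phosphorolysis by a dThd phosphorylase preparation. Initial rates were followed at each nucleoside's Δλmax, the wavelength of maximal nucleoside/base absorbance difference determined per substrate, and converted using Δεmax. Nucleoside was varied from 60–320 μM in 0.1 M potassium phosphate (pH 6.0) with limiting enzyme at 25.0 °C. Vmax was expressed relative to dThd in the same assay.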
For `C=CCc1cn([C@H]2C[C@H](O)[C@@H](CO)O2)c(=O)[nH]c1=O`, the Vmax was 0.76.
With `O=c1ccn([C@H]2C[C@H](O)[C@@H](CO)O2)c(=O)[nH]1` the figure was 0.88; with `O=c1[nH]c(=O)n([C@H]2C[C@H](O)[C@@H](CO)O2)cc1F`, 3.42.
Under `O=c1[nH]c(=O)n([C@H]2C[C@H](O)[C@@H](CO)O2)cc1CO` stands 0.6; under `Cc1cn([C@H]2C[C@H](O)[C@@H](CO)O2)c(=O)[nH]c1=O`, 1.
As for `C/C=C/c1cn([C@H]2C[C@H](O)[C@@H](CO)O2)c(=O)[nH]c1=O`, the Vmax worked out at 0.57.
Under `O=Cc1cn([C@H]2C[C@H](O)[C@@H](CO)O2)c(=O)[nH]c1=O` stands 1.46; under `O=c1[nH]c(=O)n([C@H]2C[C@H](O)[C@@H](CO)O2)cc1C(F)(F)F`, 8.53; under `O=c1[nH]c(=O)n([C@H]2C[C@H](O)[C@@H](CO)O2)cc1I`, 3.85.
With `O=c1[nH]c(=O)n([C@H]2C[C@H](O)[C@@H](CO)O2)cc1Br` the figure was 3.51.
Under `N#Cc1cn([C@H]2C[C@H](O)[C@@H](CO)O2)c(=O)[nH]c1=O` stands 0.74.
Consider `O=c1[nH]c(=O)n([C@H]2C[C@H](O)[C@@H](CO)O2)cc1Cl`, for which the Vmax was 4.2.
Under `CCc1cn([C@H]2C[C@H](O)[C@@H](CO)O2)c(=O)[nH]c1=O` stands 0.79.
